ChEMBL document CHEMBL4373650, “Synthesis, conformational preferences, and biological activity of conformational analogues of the microtubule-stabilizing agents, (-)-zampanolide and (-)-dactylolide” (Medchemcomm, 2019)

Tests used:
Tubulin (Homo sapiens) [1] = molecular target: T1, Tubulin (Homo sapiens) (UniProt P68371+Q9H4B7+P0DPH7+P68366+Q13509+Q71U36+P04350+Q3ZCM7+P07437+P68363+Q9BQE3+Q6PEY2+Q13885+Q9BVA1+Q9BUF5); assay: Induction of microtubule stabilization in human 1A9 cells assessed as inhibition of cell growth incubated for 72 hrs by Celltiter reagent-based assay
How it was run: (§1)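 Cells kept in DMEM with 10% fetal bovine serum. Exposed to serial dilutions of each compound for 3 days, then growth read with CellTiter reagent and GI50 determined. Each compound first run as a 10-dose dilution series, then as narrower replicate 6-dose series, each a separate experiment.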

Tubulin (Homo sapiens) [2] = molecular target: T1, Tubulin (Homo sapiens); assay: Induction of microtubule stabilization in human PC3 cells assessed as inhibition of cell growth incubated for 72 hrs by Celltiter reagent-based assay; how it was run: as §1
Tubulin (Homo sapiens) [3] = molecular target: T1, Tubulin (Homo sapiens); assay: Induction of microtubule stabilization in human A549 cells assessed as inhibition of cell growth incubated for 72 hrs by Celltiter reagent-based assay; how it was run: as §1

| GI50 (Tubulin (Homo sapiens) [1]) | GI50 (Tubulin (Homo sapiens) [2]) | GI50 (Tubulin (Homo sapiens) [3]) | SMILES |
| --- | --- | --- | --- |
| > 30 µM | > 30 µM | > 30 µM | C/C1=C/C=C/C(=O)O[C@H](CO)C/C=C/[C@@H]2CCC[C@H](C/C=C/C(=O)C1)O2 |
| > 30 µM | > 30 µM | > 30 µM | C/C1=C/C=C/C(=O)O[C@H](C=O)C/C=C/[C@@H]2CCC[C@H](C/C=C/C(=O)C1)O2 |

Continued, compound first:

| SMILES | GI50 (Tubulin (Homo sapiens) [1]) | GI50 (Tubulin (Homo sapiens) [2]) | GI50 (Tubulin (Homo sapiens) [3]) |
| --- | --- | --- | --- |
| CC(=O)O[C@H]1C(=O)[C@@]2(C)[C@H]([C@H](OC(=O)c3ccccc3)[C@]3(O)C[C@H](OC(=O)[C@H](O)[C@@H](NC(=O)c4ccccc4)c4ccccc4)C(C)=C1C3(C)C)[C@]1(OC(C)=O)CO[C@@H]1C[C@@H]2O | 0.0052 µM | 0.0046 µM | 0.006 µM |
| C/C=C/C=C\C(=O)NC(O)[C@@H]1C/C=C/[C@@H]2CCC[C@H](C/C=C/C(=O)C/C(C)=C\C=C\C(=O)O1)O2 (stereo partly drawn) | 0.12 µM | 0.056 µM | 0.18 µM |
| C=C1C[C@@H]2C/C=C/C(=O)C/C(C)=C\C=C\C(=O)O[C@H]([C@H](O)NC(=O)/C=C\C=C\C)C/C(C)=C/[C@H](C1)O2 | 0.0021 µM | 0.0032 µM | 0.0052 µM |
| C=C1C[C@@H]2C/C=C/C(=O)C/C(C)=C\C=C\C(=O)O[C@H](C=O)C/C(C)=C/[C@H](C1)O2 | 0.62 µM | 0.46 µM | 0.95 µM |
